Test results from ChEMBL document CHEMBL2439972, “Synthesis, pharmacological and structural characterization, and thermodynamic aspects of GluA2-positive allosteric modulators with a 3,4-dihydro-2H-1,2,4-benzothiadiazine 1,1-dioxide scaffold” (J Med Chem, 2013).

Columns and labels:
Glutamate receptor 2 [1] = biological target: T1, Glutamate receptor 2 (Rattus norvegicus, UniProt P19491); test: Positive allosteric modulation of GluA2 receptor in rat embryonic cortex neuron assessed as increase of AMPA-induced membrane depolarization by fluorescence assay
Outline: (§1)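 Rat E16 cortical cells cultured 18 days (37 °C, 5% CO2) were loaded with membrane-potential dye for 1 h at room temperature and read on an imaging plate reader. After a 10 s baseline, AMPA (300 μM) was added for 3 min, then compound plus AMPA for 3 min. Signal was averaged over the last 15 s, as area under the curve. Outputs: EC2× (2-fold increase), EC50, Emax relative to AMPA alone (×1). Mean ± SEM (n).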

[2] = biological target: Glutamate receptor 2 (Rattus norvegicus) (UniProt P19491); test: Positive allosteric modulation of GluA2 receptor in rat embryonic cortex neuron assessed as increase of AMPA-induced membrane depolarization by fluorescence assay relative to AMPA; outline: as §1
[3] = biological target: Glutamate receptor 2 (Rattus norvegicus) (UniProt P19491); test: Positive allosteric modulation of GluA2 receptor in rat embryonic cortex neuron assessed as concentration required to 2 fold increase of AMPA-induced membrane depolarization by fluorescence assay; outline: as §1
[4] = Positive allosteric modulation of GluA2 receptor (unknown origin) expressed in Xenopus laevis oocytes assessed as concentration required to 2 fold increase of AMPA-induced membrane depolarization by voltage clamp assay; details: Oocyte
[5] = biological target: Glutamate receptor 2 (Rattus norvegicus) (UniProt P19491); test: Positive allosteric modulation of GluA2 receptor in rat embryonic cortex neuron assessed as concentration required to 2 fold increase of AMPA-induced membrane depolarization by FLIPR assay
Outline: (§2)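 FLIPR version of the membrane-potential dye assay on primary rat embryonic cortical neurons, same principle on a different plate reader. Measures depolarization evoked by 300 μM AMPA. Outputs: EC2× (modulator concentration doubling the AMPA response), EC50, Emax normalized to the AMPA response (×1).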

Glutamate receptor 2 [6] = biological target: T1, Glutamate receptor 2; test: Positive allosteric modulation of GluA2 receptor in rat embryonic cortex neuron assessed as increase of AMPA-induced membrane depolarization by FLIPR assay; outline: as §2
[7] = biological target: Glutamate receptor 2 (Rattus norvegicus) (UniProt P19491); test: Positive allosteric modulation of GluA2 receptor in rat embryonic cortex neuron assessed as increase of AMPA-induced membrane depolarization by FLIPR assay relative to AMPA; outline: as §2
[8] = Binding affinity to rat LBD of GluA2 receptor L483Y and N754S mutant at 243 uM by isothermal titration calorimetry analysis

T1 sequence (P19491 whole entry): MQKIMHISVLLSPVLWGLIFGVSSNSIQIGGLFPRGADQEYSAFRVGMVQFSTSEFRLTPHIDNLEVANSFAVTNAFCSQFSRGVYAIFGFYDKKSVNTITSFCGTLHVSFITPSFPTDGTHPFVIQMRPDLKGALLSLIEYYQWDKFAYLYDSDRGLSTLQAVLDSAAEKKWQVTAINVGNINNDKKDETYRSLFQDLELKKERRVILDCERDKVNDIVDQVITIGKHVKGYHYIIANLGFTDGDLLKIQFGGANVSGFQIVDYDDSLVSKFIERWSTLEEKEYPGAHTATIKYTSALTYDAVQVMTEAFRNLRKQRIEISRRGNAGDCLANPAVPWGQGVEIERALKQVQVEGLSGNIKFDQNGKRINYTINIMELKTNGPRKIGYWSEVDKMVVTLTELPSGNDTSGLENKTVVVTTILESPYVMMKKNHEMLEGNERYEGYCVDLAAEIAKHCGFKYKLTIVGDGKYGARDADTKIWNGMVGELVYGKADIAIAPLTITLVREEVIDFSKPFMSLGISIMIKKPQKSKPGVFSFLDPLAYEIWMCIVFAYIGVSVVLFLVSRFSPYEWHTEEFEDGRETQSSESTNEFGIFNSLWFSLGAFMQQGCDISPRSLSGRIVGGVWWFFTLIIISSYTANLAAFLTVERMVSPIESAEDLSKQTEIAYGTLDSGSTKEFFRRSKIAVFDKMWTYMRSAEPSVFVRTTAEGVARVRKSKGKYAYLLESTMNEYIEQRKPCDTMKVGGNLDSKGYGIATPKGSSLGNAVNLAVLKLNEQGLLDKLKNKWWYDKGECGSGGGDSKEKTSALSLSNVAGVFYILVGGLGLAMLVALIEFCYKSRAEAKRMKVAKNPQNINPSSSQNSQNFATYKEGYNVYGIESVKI
Chain of Glutamate receptor 2 (Rattus norvegicus) (P19491 whole entry, the tested form may be a part): as the sequence (P19491 whole entry) above

EC50 (Glutamate receptor 2 [1]) [µM]	fold change (FC) [2]	Activity [3] [µM]	Activity [4] [µM]	Activity [5] [µM]	EC50 (Glutamate receptor 2 [6]) [µM]	fold change (FC) [7]	Kd [8] [µM]	SMILES
3.13	10.9	0.75	0.8	–	–	–	–	O=S1(=O)NCN(C2CC2)c2ccc(Cl)cc21
2.5	9.2	0.47	–	–	–	–	–	N#Cc1ccc2c(c1)S(=O)(=O)NCN2C1CC1
–	–	> 100	–	–	–	–	–	O=S1(=O)NCN(C2CC2)c2ccc(C(F)(F)F)cc21
–	–	–	–	14	22.5	7	–	O=[N+]([O-])c1ccc2c(c1)S(=O)(=O)NCN2C1CC1
–	8.7	5.13	–	–	–	–	–	Cc1ccc2c(c1)S(=O)(=O)NCN2C1CC1
4.83	9.3	1.27	–	–	–	–	–	O=S1(=O)NCN(C2CC2)c2ccc(Br)cc21
4.17	8.5	0.73	–	–	–	–	–	O=S1(=O)NCN(C2CC2)c2ccccc21
0.9	15	0.27	–	–	–	–	0.35	O=S1(=O)NCN(C2CC2)c2ccc(F)cc21
